Screens from PubChem.
In the library only some 3.7% were active in any assay of this set; here they are far more common.
RBBP9 inhibitor = inhibitors of human serine hydrolase RBBP9; recombinant RBBP9, FP-Rh probe fluorescence polarization; inhibition, % at 7.94 µM; 0.2% of 220,000 active; AID 1515;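 active means inhibition above the campaign mean of all tested compounds plus 3 SD, cut at about 14% in these data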
Target sequence (O75884 whole entry, looked up): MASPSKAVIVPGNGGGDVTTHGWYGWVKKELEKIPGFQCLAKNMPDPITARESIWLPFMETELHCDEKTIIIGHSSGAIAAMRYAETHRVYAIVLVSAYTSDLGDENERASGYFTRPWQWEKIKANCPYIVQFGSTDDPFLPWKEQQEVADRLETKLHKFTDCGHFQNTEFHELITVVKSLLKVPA
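system = RBBP9 protein | input = RBBP9 at 2.5 µM in dispensed solution, before mixing | measured by = fluorescence polarization (mP), excitation 525 nm, emission 598 nm | incubation = enzyme-compound preincubation 30 min, then probe labeling 45 min, 25 °C | buffer or medium = Tris-NaCl-Pluronic buffer, pH 8.0 | compound = single dose 7.94 µM | also added = FP-Rh probe, 375 nM dispensing solution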
eIF4E 4G PPI = eIF4E/eIF4G interaction inhibition in translation initiation; P63073+Q04637; TR-FRET eIF4E-eIF4GI(517-606) binding, 2 h; inhibition, % at 21.7 µM; 0.37% of 220,000 active
EBV gp42 block = blocks Epstein-Barr virus glycoprotein 42 binding; Q1HVG2; Fluorescence polarization binding assay, mP read-out; inhibition, % (tested at 21.74 µM); 0.42% of 220,000 active; in the data active means inhibition above about 50%
Target sequence (Q1HVG2 whole entry, looked up): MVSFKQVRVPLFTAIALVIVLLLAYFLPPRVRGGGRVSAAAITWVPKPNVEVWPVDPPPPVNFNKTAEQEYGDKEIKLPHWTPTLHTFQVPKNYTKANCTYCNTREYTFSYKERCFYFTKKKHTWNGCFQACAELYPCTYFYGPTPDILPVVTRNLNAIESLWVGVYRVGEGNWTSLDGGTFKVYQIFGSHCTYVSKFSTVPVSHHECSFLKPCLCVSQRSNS
14-3-3 Bad PPI = disrupts binding of bovine 14-3-3 zeta to phospho-Bad peptide; P63103; TR-FRET 14-3-3zeta/Dy647-pBad peptide displacement, 1 h; inhibition, % at 21.7 µM; 0.71% of 220,000 active; AID 781;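 active means inhibition above about 70%, limit read from the data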
Target sequence (P63103 whole entry, looked up): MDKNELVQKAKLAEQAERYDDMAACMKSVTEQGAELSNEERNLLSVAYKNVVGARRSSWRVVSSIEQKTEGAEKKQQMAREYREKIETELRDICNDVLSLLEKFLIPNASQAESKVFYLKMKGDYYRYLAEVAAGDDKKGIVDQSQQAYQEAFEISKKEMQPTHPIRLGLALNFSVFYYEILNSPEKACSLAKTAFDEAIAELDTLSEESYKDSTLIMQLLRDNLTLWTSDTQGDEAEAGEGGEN
p47phox inh = blocks human p47phox regulatory protein of NADPH oxidases. inhibition, % at 24.7 µM. p47phox/p22phox peptide binding, fluorescence polarization, 2 h. 0.53% of 220,000 active
WT yeast gro inh = growth inhibition of WT yeast, mitochondrial fusion screen; inhibition, % at 10 µM; mitochondrial fusion phenotypic screen, WT strain; 2.1% of 190,000 active; in the data active means inhibition above about 58%; tested in S. cerevisiae
Of the large screens only hits and unclear results are named; the others gave an inactive call; [ ] = another dose, or the depositor's remark.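 How the source made its calls, unless noted: active means inhibition above about 30% (limit read from the data); inactive means the rest.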

Cc1ccc(-c2nnc(SCc3ccccc3F)o2)cc1	WT yeast gro inh 59.9
CCOC(=O)c1ccc(NC(=S)NCCc2ccccc2F)cc1	WT yeast gro inh 58.5
CCOC(=O)C(=Cc1ccc(Br)cc1)C(=O)OCC	none (no result: WT yeast gro inh)
CC1CCCN(Cc2csc(N)n2)C1 (stereo not drawn)	none
COc1nc(Nc2ccc([N+](=O)[O-])cc2)nc(NC2CCCCC2)n1	WT yeast gro inh 88
O=C(CCC1CCCN(C(=O)c2ccsc2)C1)NCc1ccc(F)c(F)c1 (stereo not drawn)	none
Cc1ccc(OCc2nnc(SC(C)C(=O)O)n2Cc2ccccc2)cc1 (stereo not drawn)	none
CCCCCCCCCCC(=O)NNC(=O)c1c(O)c2ccccc2n(CC)c1=O	none
COc1cc(CN2CCC(C(=O)NC3CCCC3)CC2)ccc1O	14-3-3 Bad PPI 77
O=C1NC(Cc2c[nH]c3ccccc23)C(=O)N1Cc1ccc(CN2C(=O)NC(Cc3c[nH]c4ccccc34)C2=O)cc1 (stereo not drawn)	none
Cc1cc(C=C2C(=O)c3ccccc3C2=O)c(C)n1C	none
CCn1c(SCC(=O)c2ccc(O)c(O)c2)nnc1-c1ccccc1OC	p47phox inh 70.4
C=C(C)COc1ccc(-c2[nH]ncc2-c2ccc(Br)cc2)c(O)c1	WT yeast gro inh 94.7
O=C(Nc1nc(-c2cccs2)cs1)c1ccc(Cl)s1	WT yeast gro inh 80.5
O=C1c2ccccc2OC2(C=Cc3ccccc3O2)N1Cc1ccccc1 (stereo not drawn)	WT yeast gro inh 69.1
CCOCCCNC(=O)C(NC(=O)c1ccc(NC(C)=O)cc1)c1ccccc1 (stereo not drawn)	14-3-3 Bad PPI 73
COc1ccc(NS(=O)(=O)c2cccs2)cn1	none
C/C(O)=c1/ccc2cccc3nc(C)nc1c23	EBV gp42 block 110
Cc1ccc(Cn2ccc(=O)c(OCc3c(Cl)cccc3Cl)c2C)cc1	WT yeast gro inh 77
CCOc1ccccc1CN1CCN(C2CCSCC2)CC1CCO (stereo not drawn)	none
O=C(CSCC(=O)Nc1ccc2ccccc2c1)NCc1ccccc1	eIF4E 4G PPI 37
CC1CCCC(NC(=O)Cc2ccc(Br)cc2)C1C (stereo not drawn)	none
CC(=O)c1ccc(OC(=O)CCN2c3ccccc3Sc3ccccc32)cc1	WT yeast gro inh 61
N#CC1(C#N)COC23CCCCC2C1(C#N)C(=N)O3 (stereo not drawn)	p47phox inh 141
Cc1ccc(S(=O)(=O)O/N=C2\CCCc3ccccc32)cc1	p47phox inh 46
O=C(c1cnc(-c2ccccc2)s1)c1ccc(Cl)cc1Cl	WT yeast gro inh 63.5
CCOc1ccc(-c2[nH]ncc2-c2ccc(OC)c(OC)c2)c(O)c1	none
O=c1[nH]cc(COCC(F)CCl)c(=O)[nH]1 (stereo not drawn)	eIF4E 4G PPI 96.8 (no result: WT yeast gro inh)
CCCc1ccc(/C=C2\C(=O)c3ccccc3C(O)=C2C(=O)OCC)cc1	WT yeast gro inh 58.9
CC(C)c1nnc(SCC(=O)N2CCc3ccccc32)n1N	none
O=C(Nc1ccc2oc(=O)ccc2c1)c1ccc(-c2cccc(Cl)c2)o1	14-3-3 Bad PPI 92 (no result: WT yeast gro inh)
COc1ccccc1C1C2CCCCC2(O)CCN1CC(=O)Nc1ccccc1 (stereo not drawn)	none
CC(=O)N1CC2(NC(=O)c3ccccc3N2)c2ccccc21 (stereo not drawn)	none
CC(=O)Nc1nnc(CSCc2ccccc2F)s1	none (no result: WT yeast gro inh)
COc1ccc(OC)c(C2C(C#N)=C(N)Oc3cc(N)ccc32)c1 (stereo not drawn)	none
NCC12CC3CC(C1)CC(c1ccc(Cl)cc1)(C3)C2	WT yeast gro inh 73
O=C1CC(c2ccccc2Cl)c2c(sc3c(=O)[nH]c(CCl)nc23)N1 (stereo not drawn)	none (no result: WT yeast gro inh)
CC(C)CN(C)C(=O)CCc1nnc(Cc2cccc(C(F)(F)F)c2)o1	none
O=C(CSc1nnc2ccccn12)c1ccc(Cl)cc1	none
Oc1ccc(/C=N/Nc2cc(N3CCCC3)nc(N3CCCC3)n2)cc1	WT yeast gro inh 63.1
CN1CCN(C2=Cc3cc(Cl)ccc3Sc3cc(F)ccc32)CC1	WT yeast gro inh 95.4
CN(C)C(=O)CN1CCN(c2nc3nonc3nc2N2CCCCC2)CC1	none
Cc1cc(=O)oc2cc(NC(=O)c3cc4ccccc4o3)ccc12	none
CC[C@H](C)[C@H](NC(=O)c1ccccc1)C(=O)Nc1ccc(S(=O)(=O)Nc2cc(C)nc(C)n2)cc1	none (no result: WT yeast gro inh)
CCOC(=O)c1ccc(NC(=O)c2ccccc2[N+](=O)[O-])cc1	none
CC1CCCC(NC(=S)NC(=O)c2ccccc2Br)C1C (stereo not drawn)	WT yeast gro inh 63
O=C1/C(=C/c2ccncc2)CCc2ccccc21	none (no result: WT yeast gro inh)
CCOC(=O)C1CCN(C(=O)c2sccc2Cl)CC1	none (no result: WT yeast gro inh)
CS(=O)(=O)c1ncc(CO)n1Cc1ccccc1	none
CCO[C@@H]1OC(C(=O)O)=C[C@H](c2ccc3c(c2)OCO3)[C@H]1CCCO	none (no result: p47phox inh)
O=C1C2=C(SCCS2)C(=O)N1CCCO	EBV gp42 block 117.3, p47phox inh 72.3
Cc1coc(C)c1C(=O)CC1(O)C(=O)Nc2cc(Cl)cc(Cl)c21 (stereo not drawn)	WT yeast gro inh 67
O=S(=O)(c1ccc(Br)s1)N1CCN(c2ccccn2)CC1	14-3-3 Bad PPI 85
CC(=O)c1sc(N/N=C\c2cccc(Br)c2)nc1C	none
Cc1cc(C(=O)Nn2c(C3CCCCC3)nc3ccccc3c2=O)ccc1[N+](=O)[O-]	WT yeast gro inh 74
CC(CCc1ccccc1)N(C)CC(O)c1cccc([N+](=O)[O-])c1 (stereo not drawn)	none (no result: WT yeast gro inh)
Cc1nn(Cc2ccc([N+](=O)[O-])cc2)c(=O)n1-c1cccc(Cl)c1	none
S=C(NCCc1ccccc1)NCCc1ccccc1	WT yeast gro inh 62.5
CN(Cc1cccc(-n2cccn2)c1)C(=O)CCc1nnc(C2CCCCC2)o1	none
Cc1ccc(NC2=CC(=O)C(=O)c3ccccc32)cc1	WT yeast gro inh 65.1
Clc1nc(Cl)nc(N(c2ccccc2)c2ccccc2)n1	none
Cc1ccc(NC(=O)N2CCN(C/C=C/c3ccccc3)CC2)cc1	none
COc1cc2c(ccc3cc(OC)c(OC)c(O)c32)cc1O	14-3-3 Bad PPI 77.7 (no result: RBBP9 inhibitor, WT yeast gro inh)
CCc1ccccc1NC(=O)CC1CS(=O)(=O)CC1CC(=O)Nc1ccccc1CC (stereo not drawn)	none
